Reference: PMC5458759 (Genes & Development, 2017)
One block for each molecule: values may come before it.

T1: ER^LRR–TMM^LRR complex (Arabidopsis thaliana, UniProt Q42371;Q9SSD1)
T1 sequence 1: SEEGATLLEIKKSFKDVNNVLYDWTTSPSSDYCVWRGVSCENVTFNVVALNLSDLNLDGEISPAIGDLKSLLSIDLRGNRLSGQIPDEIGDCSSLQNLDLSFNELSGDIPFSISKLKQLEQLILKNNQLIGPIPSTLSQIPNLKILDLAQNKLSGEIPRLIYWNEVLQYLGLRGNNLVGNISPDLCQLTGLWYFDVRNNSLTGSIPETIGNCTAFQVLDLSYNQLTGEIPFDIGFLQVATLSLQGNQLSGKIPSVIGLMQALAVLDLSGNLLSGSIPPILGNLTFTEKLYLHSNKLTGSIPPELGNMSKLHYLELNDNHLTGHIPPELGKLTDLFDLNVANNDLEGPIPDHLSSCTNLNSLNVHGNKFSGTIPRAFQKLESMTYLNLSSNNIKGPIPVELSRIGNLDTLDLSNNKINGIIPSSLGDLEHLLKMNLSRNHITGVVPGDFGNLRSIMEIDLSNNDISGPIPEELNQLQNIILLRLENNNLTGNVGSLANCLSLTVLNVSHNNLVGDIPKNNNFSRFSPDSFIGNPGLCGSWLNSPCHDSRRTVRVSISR
T1 sequence 2: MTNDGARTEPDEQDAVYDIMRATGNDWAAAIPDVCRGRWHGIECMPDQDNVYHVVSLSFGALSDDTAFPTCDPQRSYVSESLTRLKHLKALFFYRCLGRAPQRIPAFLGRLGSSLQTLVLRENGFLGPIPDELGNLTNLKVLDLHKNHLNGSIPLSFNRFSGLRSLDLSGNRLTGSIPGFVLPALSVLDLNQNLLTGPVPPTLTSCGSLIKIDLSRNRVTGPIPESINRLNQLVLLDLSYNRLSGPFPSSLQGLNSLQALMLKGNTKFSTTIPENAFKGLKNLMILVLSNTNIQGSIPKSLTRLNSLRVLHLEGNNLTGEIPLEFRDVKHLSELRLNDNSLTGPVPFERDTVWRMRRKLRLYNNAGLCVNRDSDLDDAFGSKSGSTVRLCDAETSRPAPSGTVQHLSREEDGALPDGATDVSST

T2: ERL1^LRR, extracellular LRR domain of ER-LIKE1 (ERL1) (Arabidopsis thaliana, UniProt C0LGW6 24-580)
T2 sequence: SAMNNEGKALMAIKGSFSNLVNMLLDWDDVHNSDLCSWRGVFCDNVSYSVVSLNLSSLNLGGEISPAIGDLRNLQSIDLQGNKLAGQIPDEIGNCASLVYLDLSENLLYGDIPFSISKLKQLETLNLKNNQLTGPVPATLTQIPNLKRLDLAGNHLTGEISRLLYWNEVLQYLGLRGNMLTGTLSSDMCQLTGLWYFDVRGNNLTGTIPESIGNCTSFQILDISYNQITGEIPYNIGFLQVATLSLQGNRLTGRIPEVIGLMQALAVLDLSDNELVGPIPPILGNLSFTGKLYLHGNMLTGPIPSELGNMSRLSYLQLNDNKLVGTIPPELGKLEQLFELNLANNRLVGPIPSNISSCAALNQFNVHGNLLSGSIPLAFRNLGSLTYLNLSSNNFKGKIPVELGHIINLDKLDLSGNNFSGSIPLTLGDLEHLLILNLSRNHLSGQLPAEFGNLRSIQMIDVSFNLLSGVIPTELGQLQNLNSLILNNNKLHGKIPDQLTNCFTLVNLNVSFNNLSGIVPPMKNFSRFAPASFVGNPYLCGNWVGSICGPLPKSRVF

T3: ER^LRR, extracellular LRR domain of ERECTA (ER) (Arabidopsis thaliana, UniProt Q42371 24-580)
T3 sequence: T1 sequence 1

T4: ERL2^LRR, extracellular LRR domain of ERL2 (Arabidopsis thaliana, UniProt Q6XAT2 28-580)
T4 sequence: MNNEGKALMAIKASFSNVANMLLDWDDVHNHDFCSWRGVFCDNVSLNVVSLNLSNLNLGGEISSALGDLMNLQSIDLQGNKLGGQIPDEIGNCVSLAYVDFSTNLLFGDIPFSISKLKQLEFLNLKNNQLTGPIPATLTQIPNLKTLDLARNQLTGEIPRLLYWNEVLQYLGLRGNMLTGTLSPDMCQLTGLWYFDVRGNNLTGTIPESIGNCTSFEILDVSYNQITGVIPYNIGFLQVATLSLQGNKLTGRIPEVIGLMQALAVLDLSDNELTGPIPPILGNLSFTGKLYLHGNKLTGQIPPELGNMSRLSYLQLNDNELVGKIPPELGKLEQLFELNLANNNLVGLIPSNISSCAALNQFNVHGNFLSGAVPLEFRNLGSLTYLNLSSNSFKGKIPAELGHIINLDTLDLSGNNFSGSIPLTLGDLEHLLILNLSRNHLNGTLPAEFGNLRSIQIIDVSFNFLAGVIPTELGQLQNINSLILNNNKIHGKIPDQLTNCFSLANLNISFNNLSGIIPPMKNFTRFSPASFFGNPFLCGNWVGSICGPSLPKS

T5: ERL1^LRR–TMM^LRR complex (Arabidopsis thaliana, UniProt C0LGW6;Q9SSD1)
T5 sequence 1: T2 sequence
T5 sequence 2: T1 sequence 2

B1: … PATTERNING FACTOR 1 (EPF1) peptide, residues 53–104 (peptide)
chain: AGSRLPDCSHACGSCSPCRLVMVSFVCASVEEAETCPMAYKCMCNNKSYPVP
B2: TMM^LRR, extracellular LRR domain of TOO MANY MOUTHS (TMM) (domain or fragment)
chain: T1 sequence 2
B3: EPFL4 (CHALLAH-LIKE2, CLL2) peptide, residues 59–109 (peptide)
chain: PGSSPPTCRSKCGKCQPCKPVHVPIQPGLSMPLEYYPEAWRCKCGNKLFMP
B4: … PATTERNING FACTOR 2 (EPF2) peptide, residues 69–120 (peptide)
chain: TGSSLPDCSYACGACSPCKRVMISFECSVAESCSVIYRCTCRGRYYHVPSRA
B5: EPF2-6xHis (C-terminally His-tagged EPF2) (peptide)
chain: B4 chain

Assays:
[1] = target: ERL1^LRR–TMM^LRR complex (Arabidopsis thaliana) (UniProt C0LGW6); assay: ITC
ERL2^LRR = assay: Pull-down assay with 6xHis-tagged ERL2^LRR; assay type: binding, Arabidopsis; settings: Ni resin, SDS-PAGE, Coomassie blue; without TMM^LRR
Summary of the method: (§1)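 Purified C-terminal 6xHis-tagged receptor LRR, from High Five cells, was mixed with excess EPF-family peptide and Ni resin for 30 min on ice. The resin was washed four times in 25 mM Tris pH 8.0, 250 mM NaCl, 15 mM imidazole, then heated 5 min at 100°C in SDS loading buffer. Bound protein was detected by SDS-PAGE with Coomassie staining.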

ER^LRR [2] = assay: Pull-down assay with 6xHis-tagged ER^LRR; assay type: binding, Arabidopsis; settings: Ni resin, SDS-PAGE, Coomassie blue; without TMM^LRR
Summary of the method: as §1

ERL1^LRR [3] = assay: Gel filtration assay with ERL1^LRR; assay type: binding, Arabidopsis; settings: 10 mM Bis-Tris pH 6.0, 100 mM NaCl; incubated 30 min at 4°C
Summary of the method: (§2)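 LRR ectodomains were expressed in High Five insect cells by baculovirus at 22°C; for complexes, the ERf and TMM viruses were added together. Protein was purified from the supernatant by Ni-NTA and then size exclusion. Receptor and EPF-family peptide were mixed, held 30 min at 4°C, then run on Superdex 200 in 10 mM Bis-Tris pH 6.0, 100 mM NaCl. Fractions were analysed by SDS-PAGE with Coomassie staining.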

ERL1^LRR [4] = assay: Pull-down assay with 6xHis-tagged ERL1^LRR; assay type: binding, Arabidopsis; settings: Ni resin, SDS-PAGE, Coomassie blue; without TMM^LRR
Summary of the method: as §1

ERL1^LRR–TMM^LRR complex [5] = assay: Gel filtration assay with ERL1^LRR–TMM^LRR complex; assay type: binding, Arabidopsis; settings: 10 mM Bis-Tris pH 6.0, 100 mM NaCl; incubated 30 min at 4°C
Summary of the method: as §2

ER^LRR [6] = assay: Gel filtration assay with ER^LRR; assay type: binding, Arabidopsis; settings: 10 mM Bis-Tris pH 6.0, 100 mM NaCl; incubated 30 min at 4°C
Summary of the method: as §2

ER^LRR–TMM^LRR complex [7] = assay: Gel filtration assay with ER^LRR–TMM^LRR complex; assay type: binding, Arabidopsis; settings: 10 mM Bis-Tris pH 6.0, 100 mM NaCl; incubated 30 min at 4°C
Summary of the method: as §2

ER^LRR–TMM^LRR complex [8] = target: T1, ER^LRR–TMM^LRR complex; assay: SEC
[9] = target: B2; assay: crystal structure
[10] = target: T2, ERL1^LRR, extracellular LRR domain of …; assay: SEC
[11] = target: T3, ER^LRR, extracellular LRR domain of …; assay: SEC
[12] = target: T3, ER^LRR, extracellular LRR domain of …; assay: pull-down
[13] = target: T4, ERL2^LRR, extracellular LRR domain of …; assay: pull-down
ERL1^LRR–TMM^LRR complex [14] = target: T5, ERL1^LRR–TMM^LRR complex; assay: ITC
ER^LRR–TMM^LRR complex [15] = target: T1, ER^LRR–TMM^LRR complex; assay: pull-down

Kd [1]: 420 nM
Molecule: EPFL4–EPF1, swapped EPFL4 mutant with the apical loop region of EPF1 (peptide)

Molecule: EPF2: cysteine-rich EPF family peptide, residues 69–120, expressed in insect cells (TGSSLPDCSYACGACSPCKRVMISFECSVAESCSVIYRCTCRGRYYHVPSRA)
interaction with ERL2^LRR in pull-down (ERL2^LRR): none of the three ERf proteins displayed interaction
interaction with ER^LRR in pull-down (ER^LRR [2]): none of the three ERf proteins displayed interaction
interaction with ERL1^LRR alone in gel filtration (ERL1^LRR [3]): no binding
interaction with ERL1^LRR in pull-down (ERL1^LRR [4]): none of the three ERf proteins displayed interaction
interaction with ERL1^LRR–TMM^LRR in gel filtration (comigration) (ERL1^LRR–TMM^LRR complex [5]): strong interaction
interaction with ER^LRR alone in gel filtration (ER^LRR [6]): no binding
interaction with ER^LRR–TMM^LRR in gel filtration (comigration) (ER^LRR–TMM^LRR complex [7]): strong interaction

Molecule: EPFL6: EPF family growth regulatory peptide, residues 106–156 (LGSSPPRCSSKCGRCTPCKPVHVPVPPGTPVTAEYYPEAWRCKCGNKLYMP)
interaction with ERL2^LRR in pull-down (ERL2^LRR): sufficient for interaction
interaction with ER^LRR in pull-down (ER^LRR [2]): sufficient for interaction
interaction with ERL1^LRR in pull-down (ERL1^LRR [4]): sufficient for interaction

Molecule: EPF1: cysteine-rich EPF family peptide, residues 53–104, expressed in High Five insect cells (AGSRLPDCSHACGSCSPCRLVMVSFVCASVEEAETCPMAYKCMCNNKSYPVP)
interaction with ERL1^LRR alone in gel filtration (ERL1^LRR [3]): no binding
interaction with ERL1^LRR–TMM^LRR in gel filtration (comigration) (ERL1^LRR–TMM^LRR complex [5]): strong interaction
interaction with ER^LRR alone in gel filtration (ER^LRR [6]): no binding
interaction with ER^LRR–TMM^LRR in gel filtration (comigration) (ER^LRR–TMM^LRR complex [7]): strong interaction

Molecule: B1
binding result (ER^LRR–TMM^LRR complex [8]): binds
binding result [9]: binds

Molecule: B2
stoichiometry N [10]: ~1
stoichiometry N [11]: ~1

Molecule: B3
binding result [12]: binds
binding result [13]: binds
Kd (ERL1^LRR–TMM^LRR complex [14]): 1300 nM

Molecule: B4
binding result (ER^LRR–TMM^LRR complex [8]): binds
binding result [9]: binds

Molecule: B5
binding result (ER^LRR–TMM^LRR complex [15]): binds
